ChEMBL document CHEMBL1909531, “Mitochondrial respiration inhibitors suppress protein translation and hypoxic signaling via the hyperphosphorylation and inactivation of translation initiation factor eIF2α and elongation factor eEF2” (J Nat Prod, 2011)
The source made the active and inactive calls. The rule behind the calls is not given here.

Tests used:
T47D [1] = assay: Inhibition of 1, 10-phenanthroline-induced HIF1beta protein accumulation in human T47D cells at 3 uM after 4 hrs by Western blot analysis; assay type: functional, cell-based
T47D [2] = assay: Antiproliferative activity against human T47D cells assessed as cell viability by SRB assay; assay type: functional, cell-based
Procedure, shortened: (§1)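 Cells grown in DMEM/F12 with 10% FBS, penicillin and streptomycin; 96-well viability assay, 2-day or 6-day exposure, with medium (5% FBS) and compound renewed after 3 days in the 6-day study. Read by optical density; % inhibition = [1 − (ODtreated/ODcontrol)] × 100 versus medium control.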

T47D [3] = assay: Inhibition of 1, 10-phenanthroline-induced HIF1alpha protein accumulation in human T47D cells at 3 uM after 4 hrs by Western blot analysis; assay type: functional, cell-based
[4] = target: T1, Hypoxia inducible factors; HIF-1-alpha, HIF-2-alpha (Homo sapiens, UniProt Q16665+Q99814); assay: Inhibition of hypoxia-induced HIF1 activation in human T47D cells after 16 hrs by HRE3-TK-luciferase reporter gene assay; assay type: cell-based
Procedure, shortened: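 T47D cells carrying the pHRE3-TK-Luc reporter, grown in DMEM/F12 with 10% FBS; HIF-1 induced by hypoxia (1% O2). Activity reported as % inhibition of the induced control, calculated as [1 − (treated/control)] × 100.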

[5] = target: T1, Hypoxia inducible factors; HIF-1-alpha, HIF-2-alpha; assay: Inhibition of HIF1-mediated induction of secreted VEGF protein in human T47D cells at 3 uM after 16 hrs by ELISA under normoxic condition; assay type: cell-based
[6] = target: T1, Hypoxia inducible factors; HIF-1-alpha, HIF-2-alpha; assay: Inhibition of HIF1-mediated induction of secreted VEGF protein in hypoxia-stimulated human T47D cells at 3 uM after 16 hrs by ELISA; assay type: cell-based
[7] = target: T1, Hypoxia inducible factors; HIF-1-alpha, HIF-2-alpha; assay: Inhibition of HIF1-mediated induction of Glut-1 mRNA expression in hypoxia-stimulated human T47D cells at 0.3 to 3 uM after 16 hrs by RT-PCR analysis; assay type: cell-based
[8] = target: T1, Hypoxia inducible factors; HIF-1-alpha, HIF-2-alpha; assay: Inhibition of HIF1-mediated induction of cellular VEGF protein in human T47D cells at 3 uM after 16 hrs by ELISA under normoxic condition; assay type: cell-based
[9] = target: T1, Hypoxia inducible factors; HIF-1-alpha, HIF-2-alpha; assay: Inhibition of HIF1-mediated induction of VEGF mRNA expression in hypoxia-stimulated human T47D cells at 0.3 to 3 uM after 16 hrs by RT-PCR analysis; assay type: cell-based
MDA-MB-231 [10] = assay: Antiproliferative activity against human MDA-MB-231 cells assessed as cell viability by SRB assay; assay type: functional, cell-based; procedure, shortened: as §1
T47D [11] = assay: Inhibition of cellular respiration in human T47D cells at 1 uM by oxygen consumption assay; assay type: functional
Procedure, shortened: (§2)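 Oxygen consumption of intact T47D cells measured with a Clark-type electrode, in serum-free DMEM/F12 at 30 °C.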

[12] = target: T1, Hypoxia inducible factors; HIF-1-alpha, HIF-2-alpha; assay: Inhibition of HIF1-mediated induction of cellular VEGF protein in hypoxia-stimulated human T47D cells at 0.3 uM after 16 hrs by ELISA; assay type: cell-based
[13] = target: T1, Hypoxia inducible factors; HIF-1-alpha, HIF-2-alpha; assay: Inhibition of 1, 10-phenanthroline-induced HIF1 activation in human T47D cells after 16 hrs by HRE3-TK-luciferase reporter gene assay; assay type: cell-based
PC-3 = assay: Antiproliferative activity against human PC3 cells assessed as cell viability by SRB assay; assay type: functional, cell-based; procedure, shortened: as §1
[14] = target: T1, Hypoxia inducible factors; HIF-1-alpha, HIF-2-alpha; assay: Inhibition of HIF1-mediated induction of VEGF mRNA expression in human T47D cells at 3 uM after 16 hrs by RT-PCR analysis under normoxic condition; assay type: cell-based
T47D [15] = assay: Inhibition of HIF1alpha protein accumulation under hypoxic condition in human T47D cells at 3 uM after 4 hrs by Western blot analysis; assay type: functional, cell-based
T47D [16] = assay: Inhibition of HIF1beta protein accumulation under hypoxic condition in human T47D cells at 3 uM after 4 hrs by Western blot analysis; assay type: functional, cell-based
[17] = target: T1, Hypoxia inducible factors; HIF-1-alpha, HIF-2-alpha; assay: Inhibition of HIF1-mediated induction of Glut-1 mRNA expression in human T47D cells at 3 uM after 16 hrs by RT-PCR analysis under normoxic condition; assay type: cell-based
T47D [18] = assay: Ratio of IC50 for 1, 10-phenanthroline-induced HIF1 activation in human T47D cells to IC50 for hypoxia-induced HIF1 activation in human T47D cells; assay type: cell-based
[19] = target: T1, Hypoxia inducible factors; HIF-1-alpha, HIF-2-alpha; assay: Inhibition of HIF1-mediated induction of secreted VEGF protein in hypoxia-stimulated human T47D cells at 0.3 uM after 16 hrs by ELISA; assay type: cell-based
T47D [20] = assay: Inhibition of cellular respiration in human T47D cell at 0.03 to 1 uM by oxygen consumption assay; assay type: functional, cell-based; procedure, shortened: as §2
[21] = target: T1, Hypoxia inducible factors; HIF-1-alpha, HIF-2-alpha; assay: Inhibition of HIF1-mediated induction of cellular VEGF protein in hypoxia-stimulated human T47D cells at 3 uM after 16 hrs by ELISA; assay type: cell-based
MDA-MB-231 [22] = assay: Inhibition of cellular respiration in human MDA-MB-231 cells assessed as rate of oxygen consumption; assay type: functional, cell-based
Procedure, shortened: (§3)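 Whole-cell oxygen consumption measured with a Clarke-type oxygen electrode during a concentration-response series. Cells in serum-free DMEM/F12 medium at 30 °C.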

[23] = target: Serine/threonine-protein kinase mTOR (Homo sapiens) (UniProt P42345); assay: Inhibition of mTOR in human MDA-MB-231 cells assessed as eIF2alpha hyperphosphorylation on Ser 51 at 0.1 to 1 uM after 30 mins by Western blotting; assay type: cell-based
Procedure, shortened: (§4)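 0.8 × 10^6 cells per well exposed for 30 min at 37 °C, 5% CO2, in DMEM/F12 with 5% FBS. Cells washed with cold DPBS and lysed in modified RIPA (pH 7.6) with protease and phosphatase inhibitors. 40 µg protein run on 4–20% SDS-PAGE and blotted. Phospho-site-specific primary antibodies at 1:1,000, HRP anti-rabbit IgG, chemiluminescence on film.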

MDA-MB-231 [24] = assay: Reduction in ATP level in human MDA-MB-231 cells after 72 hrs by HPLC-UV analysis; assay type: functional, cell-based
Procedure, shortened: (§5)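 5 × 10^5 cells per well seeded in DMEM/F12 with 10% FBS. After 24 h, half the medium replaced with serum-free DMEM/F12 containing compound. After exposure, cells washed in cold DPBS and extracted with cold 0.4 M perchloric acid, then neutralized with K2CO3. ATP quantified by reversed-phase C18 HPLC-UV using 50 mM potassium phosphate pH 6.0/MeOH at 0.7 mL/min.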

[25] = target: Serine/threonine-protein kinase mTOR (Homo sapiens) (UniProt P42345); assay: Inhibition of mTOR-mediated rpS6 phosphorylation on Ser 235/236 in human MDA-MB-231 cells at 0.1 to 1 uM after 30 mins by Western blotting; assay type: cell-based; procedure, shortened: as §4
T47D [26] = assay: Reduction in ATP level in human T47D cells after 48 hrs by HPLC-UV analysis; assay type: functional, cell-based; procedure, shortened: as §5
[27] = target: Serine/threonine-protein kinase mTOR (Homo sapiens) (UniProt P42345); assay: Inhibition of mTOR in human T47D cells assessed as eEF2 hyperphosphorylation on Ser 56 at 0.1 to 1 uM after 30 mins by Western blotting; assay type: cell-based; procedure, shortened: as §4
T47D [28] = assay: Reduction in ATP level in human T47D cells after 72 hrs by HPLC-UV analysis; assay type: functional, cell-based; procedure, shortened: as §5
[29] = target: Serine/threonine-protein kinase mTOR (Homo sapiens) (UniProt P42345); assay: Inhibition of mTORC1-mediated eIF4E phosphorylation on Ser 209 in human T47D cells at 0.1 to 1 uM after 30 mins by Western blotting; assay type: cell-based; procedure, shortened: as §4
MDA-MB-231 [30] = assay: Reduction in ATP level in human MDA-MB-231 cells at 0.01 to 0.1 uM after 48 hrs by HPLC-UV analysis; assay type: functional, cell-based; procedure, shortened: as §5
[31] = target: Serine/threonine-protein kinase mTOR (Homo sapiens) (UniProt P42345); assay: Inhibition of mTOR-mediated 4E-BP1 phosphorylation on Thr 37/46 in human T47D cells at 0.1 to 1 uM after 30 mins by Western blotting; assay type: cell-based; procedure, shortened: as §4
[32] = target: Serine/threonine-protein kinase mTOR (Homo sapiens) (UniProt P42345); assay: Inhibition of mTOR in human MDA-MB-231 cells assessed as eEF2 hyperphosphorylation on Ser 56 at 0.1 to 1 uM after 30 mins by Western blotting; assay type: cell-based; procedure, shortened: as §4
[33] = target: Serine/threonine-protein kinase mTOR (Homo sapiens) (UniProt P42345); assay: Inhibition of mTOR in human T47D cells assessed as eIF2alpha hyperphosphorylation on Ser 51 at 0.1 to 1 uM after 30 mins by Western blotting; assay type: cell-based; procedure, shortened: as §4
T47D [34] = assay: Inhibition of cellular respiration in human T47D cells assessed as rate of oxygen consumption at 0.001 to 0.1 uM; assay type: functional, cell-based; procedure, shortened: as §3
T47D [35] = assay: Antiproliferative activity against human T47D cells assessed as cell viability at 0.01 to 0.1 uM after 72 hrs by SRB assay; assay type: functional
Procedure, shortened: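 T47D cells grown in DMEM/F12 with 10% FBS and penicillin/streptomycin, then exposed for 72 h in a parallel 96-well viability study. Cells fixed in the wells with no aspiration or wash, stained by sulforhodamine B, and read by OD. % inhibition = [1 − (OD treated/OD medium control)] × 100.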

[36] = target: Serine/threonine-protein kinase mTOR (Homo sapiens) (UniProt P42345); assay: Inhibition of mTORC1-mediated rpS6 phosphorylation on Ser 235/236 in human T47D cells at 0.1 to 1 uM after 30 mins by Western blotting; assay type: cell-based; procedure, shortened: as §4
[37] = target: Serine/threonine-protein kinase mTOR (Homo sapiens) (UniProt P42345); assay: Inhibition of mTOR-mediated eIF4E phosphorylation on Ser 209 in human MDA-MB-231 cells at 0.1 to 1 uM after 30 mins by Western blotting; assay type: cell-based; procedure, shortened: as §4
T47D [38] = assay: Reduction in ATP level in human T47D cells at 0.01 to 0.1 uM after 72 hrs by HPLC-UV analysis; assay type: functional, cell-based; procedure, shortened: as §5
[39] = target: Serine/threonine-protein kinase mTOR (Homo sapiens) (UniProt P42345); assay: Inhibition of mTOR-mediated 4E-BP1 phosphorylation on Thr 37/46 in human MDA-MB-231 cells at 0.1 to 1 uM after 30 mins by Western blotting; assay type: cell-based; procedure, shortened: as §4

## CC(C)=CC(=O)O[C@@H]1CC[C@]2(C)[C@H]3CC[C@]45C[C@]4(CC[C@@H]5[C@@H]4C[C@H]([C@@H]5OC5(C)C)OC4O)[C@]3(C)[C@H](O)C[C@H]2C1(C)C (stereo not given in full) [SKIMMIAREPIN C]
T47D [1]
  inhibition: inactive
T47D [2]
  Activity: Active
T47D [3]
  inhibition: inactive
[4]
  IC50: 68 nM
[5]
  inhibition: inactive
[6]
  inhibition: Active
[7]
  inhibition: Active
[8]
  inhibition: inactive
[9]
  inhibition: Active
MDA-MB-231 [10]
  Activity: inactive
T47D [11]
  inhibition at 1 µM: 75%
[12]
  inhibition: Active
[13]
  IC50: 5600 nM
PC-3
  Activity: Active
[14]
  inhibition: inactive
T47D [15]
  inhibition: Active
T47D [16]
  inhibition: inactive
[17]
  inhibition: inactive
T47D [18]
  Ratio IC50: 80
[19]
  inhibition: Active
T47D [20]
  inhibition: Dose-dependent effect
[21]
  inhibition: Active

## C=C(C)[C@H]1Cc2c(ccc3c2O[C@@H]2COc4cc(OC)c(OC)cc4[C@@H]2C3=O)O1 [ROTENONE]
MDA-MB-231 [22]
  inhibition: Dose-dependent effect
[23]
  Activity: Active
MDA-MB-231 [24]
  Activity: Dose-dependent effect
[25]
  inhibition: inactive
T47D [26]
  Activity: Active
[27]
  Activity: Active
T47D [28]
  Activity: Dose-dependent effect
[29]
  inhibition: inactive
MDA-MB-231 [30]
  Activity: Active
[31]
  inhibition: inactive
[32]
  Activity: Active
[33]
  inhibition: Active
T47D [34]
  inhibition: Active
T47D [35]
  Activity: 50%
[36]
  inhibition: inactive
[37]
  inhibition: inactive
T47D [38]
  Activity: Active
[39]
  inhibition: inactive
